The test system of series [1] is T47D. In words: Antiproliferative activity against human T47D cells after 48 hrs by SRB assay. In kind it is functional, cell-based. The method, boiled down: (§1)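 Cells grown in RPMI-1640 with 5% heat-inactivated FCS, 1 mmol L-1 L-glutamine and 50 µg/mL gentamicin at 37 °C, 5% CO2. Seeded at 1000–2000 cells/well, 24 h later exposed 48 h to 5, 12, 25 and 50 µmol L-1. Fixed with 10% TCA 1 h at 4 °C, stained with 0.4% SRB, dye dissolved in Tris-HCl, OD 564 nm. IC50 from Boltzmann sigmoidal nonlinear regression.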
In general terms: In SRB staining, fixed cells bind dye roughly in proportion to their protein.

A further series deals with T1, Aromatase (Homo sapiens, UniProt P11511).
T1 sequence (P11511 whole entry): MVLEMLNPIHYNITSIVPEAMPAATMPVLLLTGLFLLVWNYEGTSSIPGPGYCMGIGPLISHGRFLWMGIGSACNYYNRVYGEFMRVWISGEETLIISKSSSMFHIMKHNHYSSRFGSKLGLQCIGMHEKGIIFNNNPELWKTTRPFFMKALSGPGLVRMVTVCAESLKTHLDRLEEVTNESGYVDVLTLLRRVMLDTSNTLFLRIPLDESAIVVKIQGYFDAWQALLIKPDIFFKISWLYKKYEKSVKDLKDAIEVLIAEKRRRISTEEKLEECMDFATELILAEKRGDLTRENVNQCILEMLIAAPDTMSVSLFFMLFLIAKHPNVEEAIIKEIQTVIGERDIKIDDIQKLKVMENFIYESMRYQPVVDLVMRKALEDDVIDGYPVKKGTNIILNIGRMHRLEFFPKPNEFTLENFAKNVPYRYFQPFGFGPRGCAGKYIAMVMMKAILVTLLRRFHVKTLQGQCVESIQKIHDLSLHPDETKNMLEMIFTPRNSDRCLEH
As to the kind of experiment: Inhibition of aromatase activity in human T47D cells after 24 hrs. In kind it is cell-based. Conditions: for inhibition (INH): human, 24 h. The method, boiled down: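 T47D cells in DMEM with 10% FBS, 10 µg/ml insulin and 1% penicillin-streptomycin. Plated at 1.2–1.8 × 10,000 cells/well. Treated 24 h with serial dilutions, then cellular aromatase activity measured and IC50 determined.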

The test system of series [2] is T47D. As to the kind of experiment: Cell cycle arrest in human T47D cells by flow cytometry. Format: functional, cell-based. The method, boiled down:
(§2)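 Cell cycle distribution by flow cytometry in T47D cells, treated cells versus untreated control, at 8.1 µM; percentage of cells in G1, S and G2/M phases recorded.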
A general note: In flow cytometry, cells or beads pass a laser one at a time.

Series [3] has as its system T47D. In words: Cell cycle arrest in human T47D cells assessed as accumulation at S phase at 8.1 uM by flow cytometry (reference value: 17.14%). In kind it is functional. The method, boiled down: as §2
The test system of series [4] is T47D. As to the kind of experiment: Induction of apoptosis in human T47D cells assessed as increase in caspase-8 level by ELISA relative to control. In kind it is functional. The method, boiled down:
(§3)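 Caspase-8 and caspase-9 in T47D cells quantified with separate human ELISA kits, reported as ng/mL against untreated control cells.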
Background: An ELISA detects its analyte on a solid surface through an enzyme-linked reagent.

Series [5] has as its system T47D. In words: Induction of apoptosis in human T47D cells assessed as increase in caspase-9 level by ELISA relative to control. In kind it is functional. The method, boiled down: as §3
For series [6], the system named is T47D. As to the kind of experiment: Induction of apoptosis in human T47D cells assessed as increase in BAX expression level at IC50 by qRT-PCR analysis relative to control. Format: functional.
Series [7] has as its system T47D. In words: Induction of apoptosis in human T47D cells assessed as decrease in Bcl-XL expression level at IC50 by qRT-PCR analysis relative to control. Format: functional, cell-based.
A short description of series [8]: Cytotoxicity against human 184A1 cells after 48 hrs by SRB assay. Format: cell-based. The conditions noted are these: 184A1, 48 h. The method, boiled down: as §1
Series [9] concerns T47D. In words: Cell cycle arrest in human T47D cells assessed as accumulation at G2/M phase at 8.1 uM by flow cytometry (reference value: 15.81%). In kind it is functional. The method, boiled down:
as §2

Series [10] concerns T47D. As to the kind of experiment: Cell cycle arrest in human T47D cells assessed as accumulation at G1 phase at 8.1 uM by flow cytometry (reference value: 64.92%). In kind it is functional. The method, boiled down: as §2
Series [11] deals with T47D. In words: Induction of apoptosis in human T47D cells (reference value: 2.13%). Format: functional.
For series [12], the system named is T47D. In words: Induction of apoptosis in human T47D cells assessed as increase in Bax/Bcl2 ratio at IC50 by qRT-PCR analysis relative to control. Format: functional.

In general, IC50 refers to the concentration at which inhibition is half-maximal. Consider `O=C(/C=C\Nc1ccc(S(=O)(=O)Nc2ccccn2)cc1)c1ccc2c(c1)Nc1ccccc1S2`, for which the IC50 stood at 8.8 µM with T47D [1] and 6.7 µM against Aromatase. Further, the “inhibition (INH)” value against Aromatase came out at 68.86%.
In the series on T47D [1], `O=C(/C=C\Nc1ccc(S(=O)(=O)Nc2ccnn2-c2ccccc2)cc1)c1ccc2c(c1)Nc1ccccc1S2` returned an IC50 of 68.1 µM.
In the series with T47D [1], `Cc1noc(NS(=O)(=O)c2ccc(N/C=C\C(=O)c3ccc4c(c3)Nc3ccccc3S4)cc2)c1C` showed an IC50 of 79.5 µM.
Same read-out and setting: the result for `O=C(/C=C\Nc1ccc(S(=O)(=O)c2ccc(N/C=C\C(=O)c3ccc4c(c3)Nc3ccccc3S4)cc2)cc1)c1ccc2c(c1)Nc1ccccc1S2` reads 46.4 µM.
In turn, `N=C(N)NS(=O)(=O)c1ccc(N/C=C\C(=O)c2ccc3c(c2)Nc2ccccc2S3)cc1` gave an IC50 with T47D [1] of 23.7 µM. At Aromatase, the IC50 was 9.67 µM and the “inhibition (INH)” value is given as 72.22%.
Regarding `O=C(/C=C\Nc1ccc(S(=O)(=O)Nc2nccs2)cc1)c1ccc2c(c1)Nc1ccccc1S2`, the Activity result was “Dose-dependent effect” in the series with T47D [2]; 13.1% with T47D [3]; “Below limit of detection” in the series on T47D [7]; 56.3% with T47D [9]; 7.4% with T47D [10]; 23.2% in the series with T47D [11]. Further, the IC50 worked out at 8.1 µM with T47D [1], 5.67 µM against Aromatase and 391 µM in series [8]. Moreover, the “inhibition (INH)” value at Aromatase amounted to 68.32%. Further, the “fold change (FC)” value in the series on T47D [4] is given as 34; in the series with T47D [5] it was 8.9; in the series with T47D [6] it was 55000. For the same compound, the Ratio in the series on T47D [12] amounted to 1e+08.
On to `CC(=O)NS(=O)(=O)c1ccc(N/C=C\C(=O)c2ccc3c(c2)Nc2ccccc2S3)cc1`, for which, in the series on T47D [1], the half-maximal inhibitory concentration (IC50) was determined as 71.8 µM. The “inhibition (INH)” value at Aromatase worked out at 40.52%.
Consider `Cc1cc(C)nc(NS(=O)(=O)c2ccc(N/C=C\C(=O)c3ccc4c(c3)Nc3ccccc3S4)cc2)n1`, for which the IC50 in the series with T47D [1] was 50.7 µM. Moreover, the “inhibition (INH)” value against Aromatase is on record as 43.62%.
For `COc1cc(NS(=O)(=O)c2ccc(N/C=C\C(=O)c3ccc4c(c3)Nc3ccccc3S4)cc2)nc(OC)n1` the same measures were 58.1 µM and 44.94%.
In the series on T47D [1], `COc1cccc2c1C(=O)c1c(O)c3c(c(O)c1C2=O)C[C@@](O)(C(=O)CO)C[C@@H]3O[C@H]1C[C@H](N)[C@H](O)[C@H](C)O1` [DOXORUBICIN] returned an IC50 of 9.8 µM.
As to `O=C(/C=C\Nc1ccc(S(=O)(=O)Nc2ncccn2)cc1)c1ccc2c(c1)Nc1ccccc1S2`, half-maximal inhibition in the series on T47D [1] (IC50) required 61.3 µM. For the same compound, at Aromatase, the “inhibition (INH)” value is reported as 30.82%.
In turn, `CN(C)/C=C\C(=O)c1ccc2c(c1)Nc1ccccc1S2` displayed an IC50 with T47D [1] of 136 µM.
As for `Cc1nnc(NS(=O)(=O)c2ccc(N/C=C\C(=O)c3ccc4c(c3)Nc3ccccc3S4)cc2)s1`, in the series on T47D [1], half-maximal inhibition (IC50) was put at 71.4 µM.
With `COc1cnc(NS(=O)(=O)c2ccc(N/C=C\C(=O)c3ccc4c(c3)Nc3ccccc3S4)cc2)nc1`, in the series on T47D [1], the half-inhibitory concentration (IC50) was found to be 83.2 µM.
As for `NS(=O)(=O)c1ccc(N/C=C\C(=O)c2ccc3c(c2)Nc2ccccc2S3)cc1`, the IC50 with T47D [1] turned out to be 67.6 µM. The “inhibition (INH)” value against Aromatase is given as 28.9%.
For `Nc1ccc(S(=O)(=O)c2ccc(N/C=C\C(=O)c3ccc4c(c3)Nc3ccccc3S4)cc2)cc1` the same measures were 54.9 µM and 31.92%.
As to `O=C(/C=C\Nc1ccc(S(=O)(=O)Nc2cnc3ccccc3n2)cc1)c1ccc2c(c1)Nc1ccccc1S2`, the results for the IC50 in the series with T47D [1] and on Aromatase were 21.4 µM and 8.9 µM, respectively. The “inhibition (INH)” value against Aromatase is listed as 65.1%.
In the series on T47D [1], `Cc1cc(NS(=O)(=O)c2ccc(N/C=C\C(=O)c3ccc4c(c3)Nc3ccccc3S4)cc2)nc(C)n1` displayed an IC50 of 56.5 µM. The “inhibition (INH)” value against Aromatase amounted to 35.88%.
On to `COc1ncnc(NS(=O)(=O)c2ccc(N/C=C\C(=O)c3ccc4c(c3)Nc3ccccc3S4)cc2)c1OC`, for which the IC50 with T47D [1] stood at 82.2 µM.
The compound `Cc1ccnc(NS(=O)(=O)c2ccc(N/C=C\C(=O)c3ccc4c(c3)Nc3ccccc3S4)cc2)n1` returned an IC50 in the series on T47D [1] of 73.6 µM.
Still for that read-out and setting: the result for `O=C(/C=C\Nc1ccc(S(=O)(=O)Nc2ccc3cn[nH]c3c2)cc1)c1ccc2c(c1)Nc1ccccc1S2` reads 91.1 µM.
In turn, `Cc1cc(NS(=O)(=O)c2ccc(N/C=C\C(=O)c3ccc4c(c3)Nc3ccccc3S4)cc2)on1` gave an IC50 with T47D [1] of 78.4 µM.

Source of the values: ChEMBL document CHEMBL4033644, “Aromatase inhibitors and apoptotic inducers: Design, synthesis, anticancer activity and molecular modeling studies of novel phenothiazine derivatives carrying sulfonamide moiety as hybrid molecules” (Eur J Med Chem, 2017).
